Consider 15 compounds from ChEMBL document CHEMBL2412988, “Synthesis, pH-dependent, and plasma stability of meropenem prodrugs for potential use against drug-resistant tuberculosis” (Bioorg Med Chem, 2013).

Series [1] in a line: Half life in Dunkin-Hartley guinea pig plasma at 5 mM by HPLC analysis. To be noted: for t1/2: 5000 µM. The format is ADME, cell-free, Cavia porcellus. A digest of the protocol: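 Pooled plasma from female Dunkin Hartley guinea pigs was pre-warmed 2 min at 37 °C, then prodrug was added from a 5.0 mM stock. Runs were in triplicate. Aliquots were taken at 0, 2.5, 5, 10, 15 and 30 min, quenched with an equal volume of acetonitrile, filtered and analysed by reversed-phase HPLC at 300 nm for half-life.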

Series [2] in a line: Half life in simulated gastric fluid at 100 uM at pH 1.2 by HPLC analysis. The class given is physicochemical. To be noted: for t1/2: simulated gi fluid, pH 1.2, 100 µM. The procedure, abridged: (§1)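 Meropenem or prodrug at 100 µM final (from a 5.0 mM DMSO stock) incubated at 37 °C in triplicate in simulated gastric fluid pH 1.2, 100 mM MES pH 6.0, or pH 7.4 buffer, after 2 min buffer pre-warming. Aliquots taken at 0–120 min and injected directly onto reversed-phase HPLC with UV at 300 nm. Half-life, % prodrug remaining at 120 min, or species concentration over time was reported.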

A short description of series [3]: Half life in HEPES buffer at 100 uM at pH 7.4 by HPLC analysis. The format is physicochemical. The note with it: pH 7.4, 100 µM. A digest of the protocol:
as §1

For series [4], the system named is Plasma. In words: (§2) Half life in human plasma at 5 mM by HPLC analysis. The format is ADME, cell-free. To be noted: 5000 µM.
The nature of series [5]: Prodrug stability in HEPES buffer assessed as prodrug remaining at 100 uM after 120 mins at pH 7.4 by HPLC analysis. The format is physicochemical. To be noted: pH 7.4, 2 h. The procedure, abridged:
as §1

A short description of series [6]: Prodrug stability in MES buffer assessed as prodrug remaining at 100 uM after 120 mins at pH 6 by HPLC analysis. To be noted: pH 6, 2 h. The format is physicochemical. The procedure, abridged: as §1
Series [7] can be described thus: as §2. The format is ADME, cell-free.
A short description of series [8]: Half life in MES buffer at 100 uM at pH 6 by HPLC analysis. The class given is physicochemical. The note with it: pH 6, 100 µM. A digest of the protocol: as §1
Series [9] in a line: Stability in HEPES buffer assessed as prodrug conversion to 1-Benzosuberol at pH 7.4 by HPLC analysis. The class given is physicochemical.
Series [10] can be described thus: Stability in HEPES buffer assessed as prodrug conversion to meropenem at pH 7.4 by HPLC analysis. The class given is physicochemical. A digest of the protocol: as §1
A short description of series [11]: Chemical stability of the compound in simulated gastric fluid assessed as compound remaining at 10 uM after 60 mins at pH 1.2. The class given is physicochemical. The note with it: read-out: Stability.
A short description of series [12]: Chemical stability of the compound in simulated gastric fluid assessed as drug degradation at 10 uM after 30 mins at pH 1.2. The format is physicochemical. To be noted: read-out: Drug degradation.
Series [13] can be described thus: Lipophilicity, log D of the compound. The class given is physicochemical. The note with it: octanol/water.

In the case of `C[C@@H](O)[C@H]1C(=O)N2C(C(=O)OCOC(=O)O[C@@H]3CCCCc4ccccc43)=C(S[C@@H]3CN[C@H](C(=O)N(C)C)C3)[C@H](C)[C@H]12`, the t1/2 in series [1] is recorded as 0.9 min; in series [2], 11 min; in series [3] it was 27 min; in series [4] it was 34 min.

Consider `CC(C)OC(=O)OC(C)OC(=O)C1=C(S[C@@H]2CN[C@H](C(=O)N(C)C)C2)[C@H](C)[C@@H]2[C@@H]([C@@H](C)O)C(=O)N12` (some centres not stated), for which the values for the half-life at 5000 µM in [1] (Dunkin-Hartley) and in [7] were 1.4 min and 11 min, respectively. Further, the results for the Stability in [5] (2 h) and in series [6] (2 h) were 87% and 92%, respectively. This compound gave a half-life at 100 µM in series [2] (simulated gastric fluid, pH 1.2) of 9.8 min.

As for `C[C@@H](O)[C@H]1C(=O)N2C(C(=O)OCOC(=O)O[C@H]3CCc4ccccc43)=C(S[C@@H]3CN[C@H](C(=O)N(C)C)C3)[C@H](C)[C@H]12`, the t1/2 in series [3] is on record as < 1 min.

Consider `C[C@@H](O)[C@H]1C(=O)N2C(C(=O)OCOC(=O)O[C@H]3CCCc4ccccc43)=C(S[C@@H]3CN[C@H](C(=O)N(C)C)C3)[C@H](C)[C@H]12`, for which the t1/2 in series [8] was 0.9 min; in series [3], 1.4 min.

As for `C[C@@H](O)[C@H]1C(=O)N2C(C(=O)OCOC(=O)O[C@@H]3CCCc4ccccc43)=C(S[C@@H]3CN[C@H](C(=O)N(C)C)C3)[C@H](C)[C@H]12`, the t1/2 worked out at 0.96 min in series [8] and 1.5 min in series [3].

With `C[C@@H](O)[C@H]1C(=O)N2C(C(=O)OCOC(=O)O[C@H]3CCCCc4ccccc43)=C(S[C@@H]3CN[C@H](C(=O)N(C)C)C3)[C@H](C)[C@H]12`, the t1/2 in series [1] is 1.3 min; in [2], 9.3 min; in [8] it was 32 min; in series [3] it was 28 min; in series [4] it was 44 min. Further, the Drug metabolism entry in [9] and in series [10] was “Active” each time.

On to `CC(=O)N1C[C@@H](SC2=C(C(=O)OCOC(=O)O[C@H]3CCCCc4ccccc43)N3C(=O)[C@H]([C@@H](C)O)[C@H]3[C@H]2C)C[C@H]1C(=O)N(C)C`, for which the t1/2 in [2] was 7 min; in [8] it was 28 min; in series [3], 28 min.

For `C[C@@H](O)[C@H]1C(=O)N2C(C(=O)OCOC(=O)OC3Cc4ccccc4C3)=C(S[C@@H]3CN[C@H](C(=O)N(C)C)C3)[C@H](C)[C@H]12`, the t1/2 in series [1] is on record as 0.9 min; in [2] it was 13 min; in series [4], 4.3 min. Also, the Stability in series [5] came to 70%; in series [6], 96%.

`CC(OC(=O)O[C@H]1CCCCc2ccccc21)OC(=O)C1=C(S[C@@H]2CN[C@H](C(=O)N(C)C)C2)[C@H](C)[C@@H]2[C@@H]([C@@H](C)O)C(=O)N12` (mixture of isomers): the t1/2 in [2] is recorded as 18 min; in [8], 80 min; in series [3], 64 min.

As for `C[C@@H](O)[C@H]1C(=O)N2C(C(=O)OCOC(=O)OC3CCc4ccccc4C3)=C(S[C@@H]3CN[C@H](C(=O)N(C)C)C3)[C@H](C)[C@H]12` (mixture of isomers), the t1/2 in [1] is reported as 1.7 min; in series [2], 14 min; in series [4], 8.1 min. Besides, the Stability in [5] is 78%; in series [6], 93%.

Take `C[C@@H](O)[C@H]1C(=O)N2C(C(=O)OCOC(=O)OC3CCCc4ccccc4C3)=C(S[C@@H]3CN[C@H](C(=O)N(C)C)C3)[C@H](C)[C@H]12` (mixture of isomers): the t1/2 is given as 1.9 min in [1], 21 min in [2] and 23 min in series [4]. The Stability was 79% in [5] and 96% in [6].

Regarding `CC(C)OC(=O)OC(C)OC(=O)C1=C(S[C@@H]2CN[C@H](C(=O)N(C)C)C2)[C@H](C)[C@@H]2[C@@H]([C@@H](C)O)C(=O)N12` (single isomer, unassigned; diastereomer 1), the t1/2 is given as 6.5 min in [1], 8.8 min in series [2] and 108 min in series [4]. The Stability in [5] (2 h) was 90%; in series [6] (2 h) it was 94%.

Consider `Nc1nc(/C(=C/CC(=O)O)C(=O)N[C@@H]2C(=O)N3C(C(=O)O)=CCS[C@H]23)cs1` [CEFTIBUTEN], for which the remaining at 1 h, 10 µM in series [11] is 94%.

`C[C@@H](O)[C@H]1C(=O)N2C(C(=O)O)=C([C@H]3CCCO3)S[C@H]12` [FAROPENEM]: in [11], the remaining at 1 h, 10 µM was 70%.

As for `C[C@@H](O)[C@H]1C(=O)N2C(C(=O)O)=C(S[C@@H]3CN[C@H](C(=O)N(C)C)C3)[C@H](C)[C@H]12` [MEROPENEM], the degraded at 0.5 h, 10 µM in series [12] is 80%. In addition, in series [13], the logD is < 2.5. In addition, the remaining at 1 h, 10 µM in series [11] is 5%.
